Test [1] concerns the target T1, human CD39 (Homo sapiens, UniProt P49961).
T1 sequence (P49961 1-510): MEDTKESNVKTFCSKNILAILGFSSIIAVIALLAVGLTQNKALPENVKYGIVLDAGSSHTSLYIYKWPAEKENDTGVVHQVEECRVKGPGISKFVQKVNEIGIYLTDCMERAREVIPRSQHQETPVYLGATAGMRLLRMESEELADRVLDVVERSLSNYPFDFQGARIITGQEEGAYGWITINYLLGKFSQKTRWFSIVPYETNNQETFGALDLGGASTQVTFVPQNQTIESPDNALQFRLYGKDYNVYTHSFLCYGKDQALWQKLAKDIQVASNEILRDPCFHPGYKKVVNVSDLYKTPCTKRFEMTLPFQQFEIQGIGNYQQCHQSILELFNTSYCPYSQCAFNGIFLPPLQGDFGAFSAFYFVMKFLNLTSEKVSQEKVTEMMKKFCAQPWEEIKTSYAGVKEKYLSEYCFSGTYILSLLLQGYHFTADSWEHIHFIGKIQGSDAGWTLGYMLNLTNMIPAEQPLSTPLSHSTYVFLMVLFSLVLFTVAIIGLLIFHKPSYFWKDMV
Description: CE-UV. In kind it is biochemical. The essentials: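 Recombinant human CD39 (COS-7 membranes) was incubated with test compound (0.1–300 µM) and 100 µM ATP. Buffer: 10 mM HEPES, 2 mM CaCl2, 1 mM MgCl2, pH 7.4; 30 min at 37°C. Reactions were stopped by heating 10 min at 90°C. ATP, ADP and AMP were separated by capillary electrophoresis with UV detection.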

Test [2] has as its target T1, human CD39. Description: Inhibition type experiments, malachite green assay on recombinant human CD39. In kind it is biochemical.
In a further test the target is T2, NPP4 (Homo sapiens, UniProt Q9Y6X5).
T2 sequence (Q9Y6X5 16-407 limits assumed): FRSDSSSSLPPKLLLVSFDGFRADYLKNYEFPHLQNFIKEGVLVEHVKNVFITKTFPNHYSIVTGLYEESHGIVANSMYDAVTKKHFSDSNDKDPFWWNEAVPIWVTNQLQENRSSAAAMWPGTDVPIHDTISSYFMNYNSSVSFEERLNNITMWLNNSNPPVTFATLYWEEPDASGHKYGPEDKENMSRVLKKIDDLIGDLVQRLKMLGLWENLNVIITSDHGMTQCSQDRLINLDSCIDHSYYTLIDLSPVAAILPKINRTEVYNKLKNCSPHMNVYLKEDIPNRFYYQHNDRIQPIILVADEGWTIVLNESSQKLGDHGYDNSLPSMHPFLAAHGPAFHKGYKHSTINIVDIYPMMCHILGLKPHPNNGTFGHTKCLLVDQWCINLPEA
Description: NPP4 assay. In kind it is biochemical. The essentials: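 Purified soluble NPP4 (1200 ng, Sf9-expressed) was incubated with 50 µM test compound, 2% DMSO and 300 µM diadenosine tetraphosphate. Buffer: 10 mM HEPES, 2 mM CaCl2, 1 mM MgCl2, pH 8.0; 90 min at 37°C with shaking. The reaction was heat-stopped (90°C, 5 min) and chilled on ice. Product ATP was quantified by capillary electrophoresis.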

The test system of another test is human PBMCs. In words: HPLC assay of ATPase activity. In kind it is cell-based. The note with it: ceritinib 50 µM and higher; 1 µM eATP. The essentials:
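PBMCs were isolated from buffy coats by density gradient. Cells (2×10^5) were pretreated with test compound (1, 10, 50, 100 µM) for 15 min at 37°C, then given 1 µM eATP (ATPase) or eAMP (AMPase) for 30 min at 37°C. Cells were removed and supernatants 10 kDa-filtered. Etheno-nucleotides were quantified by reversed-phase C8 HPLC (phosphate pH 6.0/methanol gradient; fluorescence 230/410 nm) against standards; singlets, n=2–3.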

Here are results for one compound from publication PMC9394215 (Journal for Immunotherapy of Cancer, 2022).

Some results are limits rather than exact numbers.

For the compound `Cc1cc(Nc2ncc(Cl)c(Nc3ccccc3S(=O)(=O)C(C)C)n2)c(OC(C)C)cc1C1CCNCC1` [ceritinib, Ceritinib], the IC50 on human CD39 [1] was 13.7 ± 0.6 µM; on NPP4 it was over 50 µM. Also, the Ki on human CD39 [2] was 11 µM. Also, the inhibition type entry at human CD39 [2] (Km unchanged, Vmax decreased, Hanes-Woolf plot) is recorded as “non-competitive, allosteric”. In addition, the inhibition at 50 µM at NPP4 (read-out: % inhibition at 50 µM) was found to be 15%. Further, the “formation of eAMP from eATP by PBMCs” value with human PBMCs was “completely blocked”.
